# From ChEMBL document CHEMBL1142628, “Antineoplastic agents 430. Isolation and structure of cribrostatins 3, 4, and 5 from the republic of maldives cribrochalina species” (2000)
# Active and inactive are the calls of the source. The calls are words filed in the database; no cut-off is given here.
# How the values were obtained:
# Staphylococcus aureus = experiment: Antibacterial activity against Staphylococcus aureus ATCC 29213 at 100 ug/disk by disk diffusion method; type: functional, organism-based
# Candida albicans = experiment: Antifungal activity against Candida albicans ATCC 90028 at 100 ug/disk by disk diffusion method; type: functional, organism-based
# Enterococcus faecalis = experiment: Antibacterial activity against Enterococcus faecalis ATCC 29212 at 100 ug/disk by disk diffusion method; type: functional, organism-based
# Neisseria gonorrhoeae [1] = experiment: Antibacterial activity against Neisseria gonorrhoeae ATCC 49226 by disk diffusion method; type: functional
# DU-145 = experiment: Growth inhibition of human DU145 cells; type: functional
# How it was run: (§1)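 NCI 60-cell-line screen run by the standard NCI protocol. Each test agent ran in quadruplicate, with a top concentration of 10^-5 M and five log-spaced dilutions. GI50 values were averaged and reported as negative log GI50.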
# Micrococcus luteus [2] = experiment: Antibacterial activity against Micrococcus luteus Presque Isle 456 by disk diffusion method; type: functional
# Escherichia coli = experiment: Antibacterial activity against Escherichia coli ATCC 25922 at 100 ug/disk by disk diffusion method; type: functional, organism-based
# P388 = experiment: Growth inhibition of mouse P388 cells; type: functional
# NCI-H460 [3] = experiment: (§2) Growth inhibition of human NCI-H460 cells; type: functional; how it was run: as §1
# Streptococcus pneumoniae [4] = experiment: Antibacterial activity against Streptococcus pneumoniae ATCC 6303 at 100 ug/disk by disk diffusion method; type: functional, organism-based
# SF-295 [5] = experiment: (§3) Growth inhibition of human SF295 cells; type: functional
# How it was run: (§4)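 NCI human tumor cell line panel screen run to the standard NCI protocol. Each compound tested in quadruplicate with a top concentration of 10^-5 M and five log-spaced dilutions. GI50 values were averaged across replicates and reported as negative log GI50.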
# Cryptococcus neoformans = experiment: Antifungal activity against Cryptococcus neoformans ATCC 90112 at 100 ug/disk by disk diffusion method; type: functional, organism-based
# OVCAR-3 = experiment: Growth inhibition of human OVCAR-3 cells; type: functional; how it was run: as §1
# Bacillus subtilis [6] = experiment: Antibacterial activity against Bacillus subtilis Presque Isle 620 at 100 ug/disk by disk diffusion method; type: functional, organism-based
# [7] = system: Stenotrophomonas maltophilia; experiment: Antibacterial activity against Stenotrophomonas maltophilia ATCC 13637 at 100 ug/disk by disk diffusion method; type: functional, organism-based
# BXPC-3 = experiment: Growth inhibition of human BXPC3 cells; type: functional
# KM-20L2 = experiment: Growth inhibition of human KM20L2 cells; type: functional
# MDA-N = experiment: Growth inhibition of human MDA-N cells; type: functional; how it was run: as §1
# T47D = experiment: Growth inhibition of human T47D cells; type: functional; how it was run: as §4
# Enterobacter cloacae = experiment: Antibacterial activity against Enterobacter cloacae ATCC 13047 at 100 ug/disk by disk diffusion method; type: functional, organism-based
# RXF 393 = experiment: Growth inhibition of human RXF393 cells; type: functional; how it was run: as §4
# NCI-H226 = experiment: Growth inhibition of human NCI-H226 cells; type: functional; how it was run: as §1
# SF-268 = experiment: Growth inhibition of human SF268 cells; type: functional; how it was run: as §4
# MCF7 [8] = experiment: Growth inhibition of human MCF7 cells; type: functional; how it was run: as §1
# U-251 = experiment: Growth inhibition of human U251 cells; type: functional; how it was run: as §4
# NCI-H460 [9] = experiment: as §2; type: functional; how it was run: as §1; remark: listed apart in the source
# LOX IMVI = experiment: Growth inhibition of human LOX IMVI cells; type: functional; how it was run: as §1
# HOP-62 = experiment: Growth inhibition of human HOP62 cells; type: functional; how it was run: as §1
# [10] = system: Streptococcus sp. 'group A'; experiment: Antibacterial activity against group A Streptococcus isolate by disk diffusion method; type: functional
# K562 = experiment: Growth inhibition of human K562 cells; type: functional; how it was run: as §1
# SK-MEL-5 = experiment: Growth inhibition of human SK-MEL-5 cells; type: functional; how it was run: as §4
# MOLT-4 = experiment: Growth inhibition of human MOLT4 cells; type: functional; how it was run: as §1
# NCI-H522 = experiment: Growth inhibition of human NCI-H522 cells; type: functional; how it was run: as §1
# ACHN = experiment: Growth inhibition of human ACHN cells; type: functional; how it was run: as §1
# SNB-75 = experiment: Growth inhibition of human SNB75 cells; type: functional; how it was run: as §4
# PC-3 = experiment: Growth inhibition of human PC3 cells; type: functional; how it was run: as §1
# OVCAR-8 = experiment: Growth inhibition of human OVCAR8 cells; type: functional; how it was run: as §1
# HOP-92 = experiment: Growth inhibition of human HOP92 cells; type: functional; how it was run: as §1
# CCRF-CEM = experiment: Growth inhibition of human CCRF-CEM cells; type: functional; how it was run: as §1
# Streptococcus pneumoniae [11] = experiment: Antibacterial activity against Streptococcus pneumoniae ATCC 6303 by disk diffusion method; type: functional
# IGROV-1 = experiment: Growth inhibition of human IGROV1 cells; type: functional; how it was run: as §1
# SR = experiment: Growth inhibition of human SR cells; type: functional; how it was run: as §4
# MCF7 [12] = experiment: Growth inhibition of human adriamycin-resistant MCF7 cells; type: functional; how it was run: as §4
# FaDu = experiment: Growth inhibition of human FaDu cells; type: functional
# OVCAR-4 = experiment: Growth inhibition of human OVCAR4 cells; type: functional; how it was run: as §1
# SW-1736 = experiment: Growth inhibition of human SW1736 cells; type: functional
# RPMI-8226 = experiment: Growth inhibition of human RPMI8226 cells; type: functional; how it was run: as §1
# Malme-3M = experiment: Growth inhibition of human MALME-3M cells; type: functional; how it was run: as §1
# KM12 = experiment: Growth inhibition of human KM12 cells; type: functional; how it was run: as §1
# MDA-MB-231 = experiment: Growth inhibition of human MDA-MB-231/ATCC cells; type: functional; how it was run: as §1
# Bacillus subtilis [13] = experiment: Antibacterial activity against Bacillus subtilis Presque Isle 620 by disk diffusion method; type: functional
# SF-295 [14] = experiment: as §3; type: functional; how it was run: as §4; remark: listed apart in the source
# Hs-578T = experiment: Growth inhibition of human HS578T cells; type: functional; how it was run: as §1
# COLO 205 = experiment: Growth inhibition of human COLO205 cells; type: functional; how it was run: as §1
# MDA-MB-435 = experiment: Growth inhibition of human MDA-MB-435 cells; type: functional; how it was run: as §1
# SF-539 = experiment: Growth inhibition of human SF539 cells; type: functional; how it was run: as §4
# SW-620 = experiment: Growth inhibition of human SW620 cells; type: functional; how it was run: as §4
# UACC-62 = experiment: Growth inhibition of human UACC62 cells; type: functional; how it was run: as §4
# SN12C = experiment: Growth inhibition of human SN12C cells; type: functional; how it was run: as §4
# SK-N-SH = experiment: Growth inhibition of human SK-N-SH cells; type: functional
# Streptococcus pneumoniae [15] = experiment: Antibacterial activity against invasive Streptococcus pneumoniae isolate at 100 ug/disk by disk diffusion method; type: functional, organism-based
# Micrococcus luteus [16] = experiment: Antibacterial activity against Micrococcus luteus Presque Isle 456 at 100 ug/disk by disk diffusion method; type: functional, organism-based
# Neisseria gonorrhoeae [17] = experiment: Antibacterial activity against penicillin-resistant Neisseria gonorrhoeae isolate by disk diffusion method; type: functional
# [18] = Growth inhibition of human HL60(TB) cells; type: functional, HL-60(TB); conditions: HL-60
# How it was run: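 NCI human tumour cell-line panel screen run by the standard NCI protocol. Each compound was tested in quadruplicate, with an upper concentration limit of 10^-5 M and five log-spaced dilutions. GI50 values were averaged and reported as negative log GI50.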
# A549 = experiment: Growth inhibition of human A549/ATCC cells; type: functional; how it was run: as §1
# 786-0 = experiment: Growth inhibition of human 786-0 cells; type: functional; how it was run: as §1
# Streptococcus pneumoniae [19] = experiment: Antibacterial activity against penicillin-resistant Streptococcus pneumoniae isolate by disk diffusion method; type: functional
# [20] = read-out: ED50 (the source's name)
structure (smiles),measurement,setting,value
C/C=C(/C)C(=O)OCc1nccc2c1C(=O)C(NC)=C(C)C2=O [CRIBROSTATIN 4],Activity,Staphylococcus aureus,inactive
same,Activity,Candida albicans,inactive
same,Activity,Enterococcus faecalis,inactive
same,MIC,Neisseria gonorrhoeae [1],6.25 µg/disc
same,GI50,DU-145,0.3 µg/mL
same,MIC,Micrococcus luteus [2],50 µg/disc
same,Activity,Escherichia coli,inactive
same,GI50,P388,0.045 µg/mL
same,EC50,P388; [20],0.045 µg/mL
same,GI50,NCI-H460 [3],0.22 µg/mL
same,Activity,Streptococcus pneumoniae [4],inactive
same,GI50,SF-295 [5],0.36 µg/mL
same,Activity,Cryptococcus neoformans,inactive
same,GI50,OVCAR-3,0.18 µg/mL
same,Activity,Bacillus subtilis [6],inactive
same,Activity,[7],inactive
same,GI50,BXPC-3,0.29 µg/mL
same,GI50,KM-20L2,0.14 µg/mL
C/C=C(/C)C(=O)OC[C@H]1C2=C(C=C3[C@H]4c5c(O)c(OC)c(C)c(O)c5C(=O)[C@@H](C(=O)N31)N4C)C(=O)C(C)=C(OC)C2=O [CRIBROSTATIN 5],GI50,MDA-N,2.19 µM
same,GI50,T47D,2.09 µM
same,Activity,Enterobacter cloacae,inactive
same,GI50,RXF 393,5.25 µM
same,Activity,Staphylococcus aureus,inactive
same,GI50,NCI-H226,7.94 µM
same,GI50,SF-268,9.55 µM
same,GI50,MCF7 [8],8.13 µM
same,GI50,U-251,6.46 µM
same,GI50,NCI-H460 [9],7.59 µM
same,GI50,LOX IMVI,3.31 µM
same,GI50,HOP-62,7.59 µM
same,MIC,[10],12.5 µg/disc
same,GI50,K562,4.37 µM
same,GI50,SK-MEL-5,8.13 µM
same,Activity,Candida albicans,inactive
same,GI50,MOLT-4,1.91 µM
same,Activity,Enterococcus faecalis,inactive
same,GI50,NCI-H522,4.17 µM
same,GI50,ACHN,7.94 µM
same,GI50,SNB-75,5.62 µM
same,GI50,PC-3,9.12 µM
same,GI50,OVCAR-8,4.27 µM
same,MIC,Neisseria gonorrhoeae [1],6.25 µg/disc
same,GI50,HOP-92,8.13 µM
same,GI50,CCRF-CEM,1.7 µM
same,MIC,Streptococcus pneumoniae [11],6.25 µg/disc
same,GI50,IGROV-1,8.51 µM
same,GI50,SR,3.8 µM
same,GI50,DU-145,> 10 µg/mL
same,GI50,MCF7 [12],6.76 µM
same,GI50,FaDu,0.26 µg/mL
same,GI50,OVCAR-4,1.82 µM
same,GI50,SW-1736,> 10 µg/mL
same,GI50,RPMI-8226,6.17 µM
same,Activity,Escherichia coli,inactive
same,GI50,P388,24.6 µg/mL
same,GI50,Malme-3M,0.389 µM
same,GI50,KM12,9.12 µM
same,GI50,MDA-MB-231,2.69 µM
same,MIC,Bacillus subtilis [13],12.5 µg/disc
same,GI50,SF-295 [14],8.91 µM
same,GI50,Hs-578T,8.71 µM
same,GI50,COLO 205,8.13 µM
same,GI50,MDA-MB-435,1.82 µM
same,GI50,NCI-H460 [3],> 10 µg/mL
same,GI50,SF-539,5.75 µM
same,GI50,SW-620,6.92 µM
same,GI50,UACC-62,9.77 µM
same,GI50,SN12C,7.08 µM
same,GI50,SK-N-SH,3.6 µg/mL
same,GI50,SF-295 [5],> 10 µg/mL
same,Activity,Streptococcus pneumoniae [15],inactive
same,Activity,Micrococcus luteus [16],inactive
same,Activity,Cryptococcus neoformans,inactive
same,GI50,OVCAR-3,2.2 µg/mL
same,EC50,OVCAR-3; [20],2.2 µg/mL
same,MIC,Neisseria gonorrhoeae [17],1.56 µg/disc
same,GI50,[18],5.37 µM
same,Activity,[7],inactive
same,GI50,A549,8.71 µM
same,GI50,BXPC-3,5.6 µg/mL
same,GI50,786-0,6.17 µM
same,GI50,KM-20L2,> 10 µg/mL
same,MIC,Streptococcus pneumoniae [19],50 µg/disc
